Measurements taken from publication PMC10796979 (The Journal of Biological Chemistry, 2023).

T1: C3aR1 (Homo sapiens, UniProt Q16581)
T1 sequence (Q16581 1-482): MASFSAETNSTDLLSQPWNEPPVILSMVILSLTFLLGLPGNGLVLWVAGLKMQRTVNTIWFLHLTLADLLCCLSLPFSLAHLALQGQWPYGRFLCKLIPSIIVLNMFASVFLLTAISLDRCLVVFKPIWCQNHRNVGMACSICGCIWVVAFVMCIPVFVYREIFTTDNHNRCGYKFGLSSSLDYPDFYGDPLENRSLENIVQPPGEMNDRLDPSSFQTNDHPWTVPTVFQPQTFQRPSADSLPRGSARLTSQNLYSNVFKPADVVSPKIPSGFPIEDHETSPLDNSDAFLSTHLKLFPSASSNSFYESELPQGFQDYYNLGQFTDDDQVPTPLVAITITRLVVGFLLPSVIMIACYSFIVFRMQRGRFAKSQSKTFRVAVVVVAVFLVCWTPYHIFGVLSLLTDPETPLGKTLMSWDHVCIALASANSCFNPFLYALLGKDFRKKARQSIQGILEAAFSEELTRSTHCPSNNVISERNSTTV

T2: Complement C3a receptor 1 (C3aR1) fused to Rluc8 on the C-terminus (UniProt Q16581)
T2 sequence: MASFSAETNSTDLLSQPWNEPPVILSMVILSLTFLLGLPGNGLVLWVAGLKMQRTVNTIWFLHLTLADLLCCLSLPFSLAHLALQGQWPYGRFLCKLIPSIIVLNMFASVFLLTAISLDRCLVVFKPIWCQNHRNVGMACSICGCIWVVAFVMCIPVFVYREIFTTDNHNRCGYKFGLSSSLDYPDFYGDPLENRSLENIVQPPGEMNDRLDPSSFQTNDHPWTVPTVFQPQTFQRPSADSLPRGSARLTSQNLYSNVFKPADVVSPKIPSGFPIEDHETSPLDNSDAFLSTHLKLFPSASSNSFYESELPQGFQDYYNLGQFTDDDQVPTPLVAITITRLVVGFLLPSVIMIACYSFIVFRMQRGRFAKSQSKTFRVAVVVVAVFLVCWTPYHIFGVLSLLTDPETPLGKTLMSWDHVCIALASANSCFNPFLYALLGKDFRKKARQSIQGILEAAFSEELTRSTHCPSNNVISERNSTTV


Key:
C3aR1 [1] = target: T1, C3aR1; assay: C3aR1 G protein dissociation BRET assay; type: cell-based
Outline: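 HEK293T co-transfected 1:1:1:1 with Gα-Rluc8, Gβ1, GFP2-Gγ and C3aR1, repeated for each Gα subtype (i, o, z, s, olf, q, 11–15). Cells plated overnight in DMEM with 1% dialyzed FBS. Test compound (3×) added in duplicate in HBSS/20 mM HEPES/0.1% BSA/0.01% ascorbic acid, pH 7.4, for 60 min at 37 °C. Coelenterazine 400a (5 μM final) added for 15 min; read at 400/515 nm. GFP2/Rluc8 ratio fitted by log(agonist)-response; three independent experiments, mean and SEM.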

C3aR1 [2] = target: T1, C3aR1; assay: Gi/o-mediated cAMP inhibition Glosensor assay; type: cell-based
C3aR1 [3] = target: T1, C3aR1; assay: C3aR1 β-arrestin2 recruitment BRET assay; type: cell-based
Outline: (§1)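 HEK293T co-transfected 1:3:15 with C-terminal Rluc8-tagged C3aR1, GRK2 and N-terminal Venus-β-arrestin1 or Venus-β-arrestin2, then plated overnight in DMEM with 1% dialyzed FBS. Cells washed, then test compound (3×) added in HBSS/HEPES buffer, pH 7.4. Coelenterazine h (5 μM final) added 15 min before reading at 485/530 nm, at time points up to 60 min, 37 °C. Net BRET was Venus/Rluc8 corrected against wells lacking Venus-arrestin, plotted against concentration.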

C3aR1 [4] = target: T1, C3aR1; assay: C3aR1 β-arrestin1 recruitment BRET assay; type: cell-based
Outline: as §1

C3aR1 [5] = target: T1, C3aR1; assay: ELISA surface expression; type: cell-based
3T3-L1 cells = assay: Fluo-4 calcium influx assay in 3T3-L1 cells; type: cell-based
Outline: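 3T3-L1 cells plated at 60% confluency on collagen-coated chamber slides. Next day, medium replaced with HBSS and cells loaded with 2.5 μM Fluo-4 AM for 30 min. Single cells imaged every second for 3 min, with treatment added at 30 s; UTP served as positive control. AUC over the first 60 s taken after background removal, with each cell normalised to its basal intensity. Values were normalised to control and rescaled to 0–1.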

3T3-L1 adipocytes = assay: Lipolysis; type: cell-based; conditions: 30 min or 3 h incubation
Outline: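 3T3-L1 cells differentiated with insulin-containing medium and used 8–9 days after induction. Serum-starved in KRH buffer, then given ISO 50 nM plus test compound (10 nM to 1 μM) for 30 min or 3 h. Medium heat-inactivated at 60 °C for 20 min, then glycerol measured colorimetrically at 540 nm. Glycerol normalised to Bradford protein and expressed as fold over control in the same experiment. One-way ANOVA with Tukey.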

[6] = target: T2, Complement C3a receptor 1 (C3aR1) fused to Rluc8 on the C-terminus

Molecule | fold more potent to cause G protein dissociation compared to C3a63-77 (C3aR1 [1]; Gi/o/z subtypes) [fold] | G protein dissociation activity across Gi/o/z subtypes (C3aR1 [1]; all tested Gi/o/z subtypes) | G protein dissociation at Gs, Gq or G12/13 subtypes (C3aR1 [1]; full screen panel of Gα proteins) | activity in FSK-induced Gi/o-mediated cAMP inhibition (C3aR1 [2]) | β-arrestin2 recruitment potency compared to C3a63-77 (C3aR1 [3]) | β-arrestin1 recruitment potency compared to C3a63-77 (C3aR1 [4]) | β-arr2-dependent C3aR1 internalization compared to C3a63-77 (C3aR1 [5]) | induction of calcium influx by the compound alone (3T3-L1 cells) | potentiation of adrenergic (ISO)-induced lipolysis (3T3-L1 adipocytes) | recruitment of Venus-β-arrestin1 to C3aR1-Rluc8 by BRET, EC50 of the agonist [6] [µM] | recruitment of Venus-β-arrestin2 to C3aR1-Rluc8 by BRET, EC50 of the agonist [6] [µM]
NC(N)=NCCC[C@H](NC(=O)COCC(c1ccccc1)c1ccccc1)C(=O)O [SB290157] | ~10 | robust C3aR1 G protein dissociation agonist activity | no activity | shows agonist activity | more potent than C3a63-77 | more potent than C3a63-77 | more potent and efficacious | does not induce calcium influx | did not potentiate | – | –
TLQPPASSRRRHFHHALPPAR [mouse TLQP-21] | – | – | – | – | – | – | – | – | – | 0.191 | 0.542
TLQPPSALRRRHYHHALPPSR [human TLQP-21] | – | – | – | – | – | – | – | – | – | – | 3.18
